Assay results taken from paper PMC9290826 (Chemmedchem, 2021).
In brackets after ≈: the same amount, converted by molar mass. Several values for one entry are separate records, joined by “and”; a condition that tells them apart may be missing. Identical values can stand only once.

Key:
Assay in all cases: Antibacterial screening, broth dilution MIC
Type in all cases: cell-based
[1] = test system: Pseudomonas aeruginosa PA7 (DSM 24068); conditions: for Mean MIC ± standard error: P. aeruginosa PA7, MHB medium, 20 h at 37 °C, absorbance 600 nm, n=3‐13
Procedure, shortened: (§1)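 Broth microdilution in MHB (21 g/L Müller Hinton, pH 7.4). Test compound serially diluted from 64 μg/ml, inoculum 2–8×10^5 CFU/ml, duplicate wells. Incubated 20 h at 37 °C, then absorbance read at 600 nm. MIC derived by curve fitting over three independent experiments. Positive controls: amikacin for P. aeruginosa, ciprofloxacin for the others.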

[2] = test system: Staphylococcus aureus MRSA (DSM 11822, ICB 25701); conditions: for Mean MIC ± standard error: MRSA, TSY medium, 20 h at 37 °C, absorbance 600 nm, n=3‐13
Procedure, shortened: (§2)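 Test compound serially diluted from 64 μg/ml, inoculum 2–8×10^5 CFU/ml, duplicate wells. Incubated 20 h at 37 °C, then absorbance read at 600 nm. MIC derived by curve fitting over three independent experiments. Positive controls: linezolid for S. aureus, ciprofloxacin for the others.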

[3] = test system: Escherichia coli (DSM1116, ATCC 9637); conditions: E. coli, TSY medium, 20 h at 37 °C, absorbance 600 nm, n=3‐13
Procedure, shortened: as §2

[4] = test system: Enterococcus faecium (DSM 20477, ATCC 19434); conditions: E. faecium, TSY medium, 20 h at 37 °C, absorbance 600 nm, n=3‐13
Procedure, shortened: as §2

[5] = test system: Acinetobacter baumannii (DSM 30007, ATCC 19606); conditions: A. baumannii, MHB medium, 20 h at 37 °C, absorbance 600 nm, n=3‐13
Procedure, shortened: as §1

[6] = test system: Klebsiella pneumoniae (DSM 11678, ATCC33495); conditions: K. pneumoniae, MHB medium, 20 h at 37 °C, absorbance 600 nm, n=3‐13
Procedure, shortened: as §1

Mean MIC ± standard error [1]	Mean MIC ± standard error [2]	Mean MIC ± standard error [3]	Mean MIC ± standard error [4]	Mean MIC ± standard error [5]	Mean MIC ± standard error [6]	MIC ([1]; Pseudomonas aeruginosa, DSM24068, 20 h, read-out: Mean MIC ± standard error)	MIC ([2]; Staphylococcus aureus, DSM11822|MRSA, 20 h, read-out: Mean MIC ± standard error)	SMILES
118.0 ± 43.1 µM	0.8 ± 0.4 µM	39.3 ± 0.0 µM	1.2 ± 0.0 µM	8.4 ± 2.4 µM	65.6 µM and 65.6 ± 32.1 µM	–	–	CCn1[c](=[Au-2][Cl])n(CC)c2ccccc21 [2 b]
>30 µM	1.1 ± 0.0 µM	39.1 ± 25.6 µM	4.2 ± 0.0 µM	3.5 ± 1.2 µM	16.8 µM and 16.8 ± 0.0 µM	–	–	CCn1[c](=[Au-2]([Cl])([Cl])[Cl])n(CC)c2ccccc21 [2 c]
–	–	–	–	–	–	6.9 ± 7.3 µM (≈ 4.04 µg/mL)	–	NCC[C@H](O)C(=O)N[C@@H]1C[C@H](N)[C@@H](O[C@H]2O[C@H](CN)[C@@H](O)[C@H](O)[C@H]2O)[C@H](O)[C@H]1O[C@H]1O[C@H](CO)[C@@H](O)[C@H](N)[C@H]1O [amikacin, reference compound]
>30 µM	<0.2 µM	>30 µM	0.6 ± 0.2 µM	7.8 ± 7.1 µM	>30 µM	–	–	CC(=O)OC[C@H]1O[C@@H]([S-])[C@H](OC(C)=O)[C@@H](OC(C)=O)[C@@H]1OC(C)=O.CCP(CC)CC.[Au+] [auranofin, reference compound]
–	–	–	–	–	–	–	2.8 ± 1 µM (≈ 0.945 µg/mL)	CC(=O)NC[C@H]1CN(c2ccc(N3CCOCC3)c(F)c2)C(=O)O1 [linezolid, reference compound]
